Experimental data gathered from unrelated publications.
Observed: cell growth or viability

Structure (SMILES) | cell line | assay | setting | endpoint | result
Cc1cc(C)cc(Nc2ccc(-c3ccc(S(N)(=O)=O)cc3)cc2)c1 | BHK-21 | MTT | 100 µM | viability | 88%
O=C1C(=O)c2cccnc2-c2ncccc21 | Vero | MTT | 72 h | CC50 | > 200 µM
CNC(=N)NCCC[C@H](N)C(=O)O | RAW264.7 | MTT | 250 µg/mL, 24 h, LPS-stimulated | viability | > 85%
Cc1cc(-c2ccc(/N=N/c3ccc4c(S(=O)(=O)O)cc(S(=O)(=O)O)c(N)c4c3O)c(C)c2)ccc1/N=N/c1ccc2c(S(=O)(=O)O)cc(S(=O)(=O)O)c(N)c2c1O | BHK-21 | CCK-8 | 48 h | CC50 | 242 µM
COc1cccc2c1C(=O)c1c(O)c3c(c(O)c1C2=O)C[C@@](O)(C(=O)CO)C[C@@H]3O[C@H]1C[C@H](N)[C@H](O)[C@H](C)O1 | Vero | MTT | 72 h | CC50 | 9.6 µM
CC1=NN(c2ccc(C)c(C)c2)C(=O)/C1=N\Nc1cccc(-c2cccc(C(=O)O)c2)c1O | BHK-21 | CCK-8 | 48 h | CC50 | 104 µM
O=C(C1CCCCC1)N1CC(=O)N2CCc3ccccc3C2C1 (centres unmarked) | Vero | MTT | 72 h | CC50 | > 200 µM
NS(=O)(=O)c1ccc(-c2ccc(Nc3ccc(Cl)cc3)cc2)cc1 | BHK-21 | MTT | 100 µM | viability | 60%
Nc1nc2c(ncn2COCCO)c(=O)[nH]1 | Vero | MTT | 48 h | CC50 | 320 µM
COC(=O)c1ccc(Nc2ccc(-c3ccc(S(N)(=O)=O)cc3)cc2)cc1 | BHK-21 | MTT | 100 µM | viability | 68%
NC(=NCc1ccccc1)NC(=O)c1nc(Cl)c(N)nc1N | BHK-21 | CCK-8 | 48 h | CC50 | 44.5 µM
